Screening results (PubChem)
RAM network inh = blocks the yeast RAM network; hit rate 1.8% among 190,000; inhibition, % at 50 µM; AID 868; S. cerevisiae dse1pr::URA3 reporter, 5-FOA growth OD615, 2 d; analog-sensitive cbk1-as2 kinase mutant strain;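 active means inhibition above a set limit, 3 SD over mean compound inhibition, cut at about 8.4% in these data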;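 further: 0% = DMSO-only wells with no growth and 100% = 10 µM 1-NA-PP1 full growth; inhibition rescues growth on 5-FOA so higher OD means more RAM inhibition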
KCC2 mod = modulates chloride dependent transport by human KCC2; hit rate 2.2% among 190,000; KCC2 cells, thallium flux FluoZin-2 fluorescence; AID 1456; B-score of Tl+ flux slope (higher = more flux/activation; lower = inhibition) at 10 µM; Q9H2X9;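 active means thallium flux slope and its plate-corrected score both differing from the plate sample mean at a set confidence after two filtering rounds, in either direction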;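 further: slope of fluorescence scaled to starting intensity during 10 to 20 s after thallium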
Yeast lifespan up = extends the lifespan of yeast; inhibition of the nicotinamide effect, % at 10 µM; hit rate 0.68% among 130,000; S. cerevisiae growth with nicotinamide, OD615; deaD strain in restrictive glucose medium; AID 775;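 active means inhibition above a set limit, placed 3 SD over the median of all compounds, cut at about 26% in these data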;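 further: 0% = nicotinamide-treated wells and 100% = cells grown without nicotinamide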
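assay system = DeaD-strain S. cerevisiae | buffer or medium = restrictive glucose medium | reagent = 1.5 mM nicotinamide | compound = 10 µM single point, 0.25% DMSO | incubation = 48 h compound exposure at 30 °C, humidified | signal = OD615 measurement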
Yeast growth inh = chemicals that inhibit yeast BB579 growth in restrictive medium (lifespan-shortening candidates); hit rate 0.51% among 140,000; inhibition, % at 10 µM; S. cerevisiae BB579 growth, OD615, 48 h; AID 804;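 active means inhibition above a set limit, 3 SD over the mean compound inhibition, cut at about 44% in these data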
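System: Saccharomyces cerevisiae DeaD strain BB579, replicative lifespan model yeast | Buffer or medium: Restrictive glucose-based CSMM-D medium | Times: 4 h preincubation and 48 h exposure at 30 °C | Detection: OD615 turbidity measurement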
WT yeast gro inh = growth inhibition of WT yeast, mitochondrial fusion screen. mitochondrial fusion phenotypic screen, WT strain. inhibition, % at 10 µM. hit rate 2.1% among 190,000; in the data active means inhibition above about 58%; tested in S. cerevisiae
Numbers without * were called inactive; / = not tested or not shown. This is a sample that favours compounds with a hit; in the whole collection about 5.5% have one here.

SMILES | RAM network inh | KCC2 mod | Yeast lifespan up | Yeast growth inh | WT yeast gro inh
NC(=S)c1c(Cl)cc(C(F)(F)F)cc1Cl | / | 0.386 | / | / | /
C/C(=N\OC(=O)Nc1ccccc1)c1cnn(-c2cc(C(F)(F)F)cc(C)n2)c1C | / | -0.97 | / | / | /
Clc1cc2c(nn1)Nc1ccccc1S2 | / | -0.00955 | / | / | /
CCOC(=O)CSc1nc2cc(S(=O)(=O)Nc3ccccc3OC)ccc2o1 | 3.0 | -0.937 | -5.3 | -32.6 | 9.3
N#C/C(=N\Nc1cccc([N+](=O)[O-])c1)C(=O)c1ccc(Br)cc1 | 7.1 | -6.8* | / | / | 67.1*
CC(=NCCc1c(C)[nH]c2ccc(OC(F)(F)F)cc12)C1=C(O)CC(c2ccccc2)CC1=O (configuration not stated) | 5.0 | -0.427 | / | / | 0.2
COC(=O)/C=C1/SC(=NC(=O)c2ccc(F)cc2)NC1=O | / | 0.844 | / | / | /
Cc1cccc(OCCNC(=O)c2ccc(Oc3ccc(C(F)(F)F)cc3[N+](=O)[O-])cc2)c1 | 5.6 | 0.578 | -0.3 | -38.4 | 14.8
Cc1n[nH]c(=O)n1-c1cccc(C(F)(F)F)c1 | 2.7 | / | 74.8* | -10.5 | -2.9
CN1CCN(c2ccc(-c3ccc4ccccc4n3)cc2)CC1 | 0.2 | -2.08 | / | / | 72.8*
CC(C)(C)C(=O)Cn1c(=N)n(Cc2ccccc2)c2ccccc21 | 1.2 | 1.38 | 32.0* | -22.1 | 70.5*
Cc1cccc(CNC(=O)CCc2nnc(C3CCCCC3)o2)c1 | 3.1 | / | / | / | -5.5
O=C(Nc1ccccn1)c1csc2c1CCCC2 | -0.4 | / | / | / | 71.7*
CC(C)(C)c1ccc(OCCCNCc2ccccc2)cc1 | -1.0 | -2.05 | 1.1 | -1.7 | 87.0*
CC(=O)Nc1cccc(OCC(=O)Nc2ccccc2)c1 | -0.9 | -0.197 | -4.9 | -23.7 | -14.1
COc1cccc(-c2nc(-c3cccs3)no2)c1 | / | 0.122 | / | / | /
CCOc1ccc(NC(=S)NN(C)C(=S)Nc2ccc(OCC)cc2)cc1 | 4.4 | 0.0295 | -1.1 | -62.2 | 65.4*
CC(NC(=S)NCCCN1CCOCC1)C1CC2CCC1C2 (configuration not stated) | 0.1 | 0.32 | / | / | 59.4*
CC(=O)N1/C(=C/c2ccc(N(C)C)cc2)C(=O)c2ccccc21 | -1.9 | -0.724 | / | / | 62.6*
COc1cc(/C=C(\C#N)c2ccccn2)ccc1OCc1ccccc1Cl | 9.7* | 0.0326 | -4.2 | -39.3 | 2.6
O=C(O)COc1ccccc1/C=N/NC(=O)c1cc(-c2ccc(Cl)cc2)nc2ccccc12 | / | -0.911 | / | / | /
CCC(=O)N1CCN(c2ccc(NC(=O)c3ccc([N+](=O)[O-])o3)cc2Cl)CC1 | -0.6 | -0.0146 | / | / | 65.8*
CC(/C=C1\SC(=S)N(CCCC(=O)Nc2ccc(C(=O)O)cc2)C1=O)=C\c1ccccc1 | 7.0 | -3.14 | 9.6 | -50.4 | 28.9
CCCN1Cc2cccc(C(=O)NC(CC(=O)OCC)c3ccc(C)cc3)c2C1=O (configuration not stated) | 0.4 | -0.0984 | / | / | 66.0*
FC(F)(F)c1nc(N2CCCC2)ncc1-c1nnnn1-c1ccccc1 | 0.3 | -0.662 | 0.7 | 10.0 | 60.1*
SMILES | RAM network inh | KCC2 mod | Yeast lifespan up | Yeast growth inh | WT yeast gro inh
Cc1cc(O)c(/C=N/OCc2ccc(Cl)cc2Cl)c(=O)o1 | 1.1 | 0.0192 | / | / | -2.8
Cc1cc(C)c(NC(=O)c2ccc(CNS(=O)(=O)c3cc(C(F)(F)F)ccc3Cl)cc2)c(C)c1 | 5.1 | -0.83 | 1.1 | -30.4 | 7.0
CCOC(=O)C1(CCCc2ccccc2)CCN(C(=O)CCOC)CC1 | 2.1 | -0.158 | / | / | -13.0
Cc1ccc(-n2c(C)cc(C)c(C#N)c2=O)cc1 | 1.2 | 1.2 | -7.6 | -47.8 | 4.3
CCCN(CCC)CCCNC(=O)CS(=O)Cc1nc(-c2ccc(OC)c(OC)c2)oc1C (configuration not stated) | 1.1 | / | -7.4 | 5.4 | 71.0*
CCS(=O)(=O)N1N=C(c2cccc(NS(C)(=O)=O)c2)CC1c1ccc(C)cc1 (configuration not stated) | 2.9 | -0.344 | / | / | -1.7
Cc1nn(CCC(N)=S)c2nc(-c3cccs3)cc(C(F)(F)F)c12 | 2.5 | -0.0687 | -2.5 | -33.3 | 75.1*
O=C(/C=C/c1ccccc1)C1C(=O)c2ccccc2C1=O | 4.5 | 36.1* | 42.7* | -49.4 | 15.8
CN(/N=C\c1ccc(O)c(O)c1)c1nc(-c2ccccc2)cc(-c2ccccc2)n1 | 0.8 | 1.14 | -6.3 | -18.2 | 71.1*
O=S(=O)(NCC(Nc1ccc(Cl)cc1)c1ccccc1)c1ccc(Cl)cc1 (configuration not stated) | 9.0* | 0.000157 | -2.0 | -27.0 | 74.1*
CC(C)CC(=O)c1c[nH]c(C(=O)N2CCN(Cc3ccccc3)CC2)c1 | 0.2 | -0.928 | / | / | -15.3
CCc1nnc(NC(=O)C2Cc3ccccc3CN2S(=O)(=O)c2c(C)c(C)cc(C)c2C)s1 (configuration not stated) | 6.5 | 0.00761 | -9.5 | -10.2 | 47.3
